ChEMBL document CHEMBL3414442, “Synthesis and biological evaluation of 2,4-diaminopyrimidines as selective Aurora A kinase inhibitors” (Eur J Med Chem, 2015)
Calls of active or inactive are those of the source. No cut-off for these calls is given here.

Legend:
[1] = Cytotoxicity against human HCT8 cells after 48 hrs by MTT assay; assay type: functional, cell-based; conditions: HCT-8, 48 h
Method in brief: (§1)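 Cells were grown at 37 °C in 5% CO2, plated and left to attach for 4–6 h, then exposed to five concentrations (dissolved in saline) in quadruplicate wells for 48 h. MTT was added for 4 h, formazan was dissolved in DMSO, and A490 was read. IC50 was taken from a log plot of percent of control versus concentration, as the mean of three independent experiments.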

[2] = test system: A549; assay: Cytotoxicity against human A549 cells after 48 hrs by MTT assay; assay type: functional, cell-based; conditions: A549, 48 h; method in brief: as §1
[3] = test system: HeLa; assay: Cytotoxicity against human HeLa cells after 48 hrs by MTT assay; assay type: functional, cell-based; method in brief: as §1
[4] = test system: HepG2; assay: Cytotoxicity against human HepG2 cells after 48 hrs by MTT assay; assay type: functional, cell-based; conditions: HepG2, 48 h; method in brief: as §1
[5] = target: T1, Aurora kinase A (Homo sapiens) (UniProt O14965); assay: Inhibition of Aurora A in human HeLa cells after 12 hrs by Western blot method; assay type: cell-based
T1 sequence (whole entry): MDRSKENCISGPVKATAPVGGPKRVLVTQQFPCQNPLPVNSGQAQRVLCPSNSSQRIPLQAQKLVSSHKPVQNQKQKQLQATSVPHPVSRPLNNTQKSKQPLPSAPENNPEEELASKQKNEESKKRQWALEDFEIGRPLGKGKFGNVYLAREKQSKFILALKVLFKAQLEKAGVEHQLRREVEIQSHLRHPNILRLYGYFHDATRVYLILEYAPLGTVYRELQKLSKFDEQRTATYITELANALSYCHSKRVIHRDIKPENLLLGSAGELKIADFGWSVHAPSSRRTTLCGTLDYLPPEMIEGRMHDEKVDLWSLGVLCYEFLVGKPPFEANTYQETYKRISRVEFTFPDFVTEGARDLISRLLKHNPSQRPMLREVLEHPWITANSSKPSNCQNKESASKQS
Method in brief: (§2)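 HeLa cells were treated for 12 h at 10, 25 or 50 nM. They were washed in PBS and lysed in Tris-HCl pH 7.5 buffer with EDTA, NaCl, PMSF and 1% SDS, then boiled for 10 min. Proteins were separated, blotted onto nitrocellulose and probed with antibodies against Aurora A or Aurora B.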

[6] = target: T2, Aurora kinase B (Homo sapiens, UniProt Q96GD4); assay: Inhibition of Aurora B in human HeLa cells after 12 hrs by Western blot method; assay type: cell-based; method in brief: as §2
[7] = target: T1, Aurora kinase A (Homo sapiens); assay: Inhibition of Aurora A in human HeLa cells at; assay type: cell-based
[8] = target: T2, Aurora kinase B; assay: Inhibition of Aurora B in human HeLa cells at; assay type: cell-based
[9] = target: T3, Aurora kinase A (Homo sapiens, UniProt O14965); assay: Inhibition of Aurora A in human HeLa cells after 12 hrs by ELISA method; assay type: cell-based
T3 sequence (O14965 whole entry): T1 sequence (whole entry)

[10] = target: T2, Aurora kinase B; assay: Inhibition of Aurora B in human HeLa cells after 12 hrs by ELISA method; assay type: cell-based
[11] = target: T1, Aurora kinase A (Homo sapiens); assay: Inhibition of Aurora A in human HeLa cells at >10 nM after 12 hrs by ELISA method; assay type: cell-based
Method in brief: (§3)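 HeLa cells were treated for 12 h. A sandwich ELISA used plates coated with anti-human Aurora A or B antibody and an HRP-labelled detection antibody. TMB substrate was added, the reaction was stopped with sulphuric acid, and absorbance was read at 450 nm.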

[12] = target: T2, Aurora kinase B; assay: Inhibition of Aurora B in human HeLa cells at >10 nM after 12 hrs by ELISA method; assay type: cell-based; method in brief: as §3
[13] = test system: HeLa; assay: Selectivity index, ratio of IC50 for Aurora B in human HeLa cells to IC50 for Aurora A in human HeLa cells; assay type: cell-based
[14] = test system: HeLa; assay: Induction of cell cycle arrest in human HeLa cells assessed as accumulation at G1 phase at 2 uM after 12 hrs by propidium iodide staining based flow cytometry (reference value: 73%); assay type: functional
[15] = test system: HeLa; assay: Induction of cell cycle arrest in human HeLa cells assessed as accumulation at S phase at 2 uM after 12 hrs by propidium iodide staining based flow cytometry (reference value: 16.6%); assay type: functional
[16] = test system: HeLa; assay: Induction of cell cycle arrest in human HeLa cells assessed as accumulation at G2/M phase at 2 uM after 12 hrs by propidium iodide staining based flow cytometry (reference value: 10.2%); assay type: functional
[17] = test system: HeLa; assay: Induction of cell cycle arrest in human HeLa cells assessed as accumulation at G1 phase at 5 uM after 12 hrs by propidium iodide staining based flow cytometry (reference value: 73%); assay type: functional
[18] = test system: HeLa; assay: Induction of cell cycle arrest in human HeLa cells assessed as accumulation at S phase at 5 uM after 12 hrs by propidium iodide staining based flow cytometry (reference value: 16.6%); assay type: functional
[19] = test system: HeLa; assay: Induction of cell cycle arrest in human HeLa cells assessed as accumulation at G2/M phase at 5 uM after 12 hrs by propidium iodide staining based flow cytometry (reference value: 10.2%); assay type: functional
[20] = test system: HeLa; assay: Induction of cell cycle arrest in human HeLa cells assessed as accumulation at G2/M phase after 12 hrs by propidium iodide staining based flow cytometry; assay type: functional
[21] = test system: HeLa; assay: Increase in cyclin B1 protein expression in human HeLa cells at 100 nM by Western blot method; assay type: functional, cell-based
Method in brief: (§4)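 Lysates were boiled for 10 min and centrifuged. Proteins were separated, transferred to nitrocellulose, probed for cyclin B1 with antibodies and developed.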

[22] = test system: HeLa; assay: Increase in cyclin B1 protein expression in human HeLa cells at 500 nM by Western blot method; assay type: functional, cell-based; method in brief: as §4

T2 sequence (Q96GD4 whole entry): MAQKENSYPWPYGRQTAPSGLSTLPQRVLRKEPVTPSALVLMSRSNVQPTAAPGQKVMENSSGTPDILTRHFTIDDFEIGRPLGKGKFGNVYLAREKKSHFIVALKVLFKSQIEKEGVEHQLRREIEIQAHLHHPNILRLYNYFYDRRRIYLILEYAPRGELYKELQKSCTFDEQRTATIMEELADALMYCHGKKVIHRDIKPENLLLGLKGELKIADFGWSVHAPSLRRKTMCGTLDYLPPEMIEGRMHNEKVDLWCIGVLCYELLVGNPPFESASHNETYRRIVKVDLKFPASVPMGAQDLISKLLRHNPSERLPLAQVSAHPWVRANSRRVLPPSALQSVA

`CCCNc1nc(Nc2ccc(N3CCOCC3)cc2)ncc1F` gave an IC50 [1] of 73.9 µM, an IC50 [2] of 8.8 µM and an IC50 [3] of 7.3 µM. It also gave an IC50 [4] of 20 µM.
`Fc1cnc(Nc2ccc(N3CCOCC3)cc2)nc1NC1CC1` showed an IC50 [1] of 40.3 µM, an IC50 [2] of 8.7 µM and an IC50 [3] of 6 µM. The IC50 [4] was 33 µM.
`CN1CCC(NC(=O)c2ccc(Nc3ncc(Br)c(NC4CCCC4)n3)cc2)CC1` showed an IC50 [1] of 3.6 µM, an IC50 [2] of 0.5 µM and an IC50 [3] of 0.9 µM. The IC50 [4] was 2.4 µM, the inhibition [5] was “Dose-dependent effect” and the inhibition [6] was “Dose-dependent effect”. For the same molecule, the inhibition [7] was “inactive”, the inhibition [8] was “inactive” and the IC50 [9] was 0.012 µM. For the same molecule, the IC50 [10] was 0.43 µM, the inhibition [11] was “Active” and the inhibition [12] was “Active”. For the same molecule, the Ratio IC50 [13] was 35, the Activity [14] was 56.2% and the Activity [15] was 10.6%. It also gave an Activity [16] of 33.2%, an Activity [17] of 50.5% and an Activity [18] of 6%. The Activity [19] was 43.5%, the Activity [20] was “Dose-dependent effect” and the inhibition [21] was “Active”. The inhibition [22] was “Active”.
`CN1CCN(c2ccc(Nc3ncc(F)c(NC4CCCC4)n3)cc2)CC1` showed an IC50 [1] of 29 µM, an IC50 [2] of 37.2 µM and an IC50 [3] of 20 µM. For the same molecule, the IC50 [4] was 25 µM.
In the case of `CN1CCN(c2ccc(Nc3ncc([N+](=O)[O-])c(NC4CCCC4)n3)cc2)CC1`, the IC50 [1] is reported as 53.7 µM, the IC50 [2] is reported as 4.6 µM and the IC50 [3] is reported as 3.8 µM. For the same molecule, the IC50 [4] was 5.2 µM.
Molecule `O=[N+]([O-])c1cnc(Nc2ccc(N3CCOCC3)cc2)nc1NC1CCCC1` has an IC50 [1] of 20 µM, an IC50 [2] of 63.7 µM and an IC50 [3] of 36.4 µM. The IC50 [4] was 21.9 µM.
`CN1CCC(NC(=O)c2ccc(Nc3ncc([N+](=O)[O-])c(NC4CCCC4)n3)cc2)CC1` gave an IC50 [1] of 15.6 µM, an IC50 [2] of 42.3 µM and an IC50 [3] of 21.7 µM. The IC50 [4] was 5.8 µM.
In the case of `Cc1cc(Nc2cc(N3CCN(C)CC3)nc(Sc3ccc(NC(=O)C4CC4)cc3)n2)n[nH]1` [TOZASERTIB], the IC50 [1] is reported as 44.6 µM, the IC50 [2] is reported as 19.4 µM and the IC50 [3] is reported as 27.3 µM. It also gave an IC50 [4] of 63.4 µM.
Work on `CN1CCC(NC(=O)c2ccc(Nc3ncc(F)c(NC4CCCC4)n3)cc2)CC1` yielded an IC50 [1] of 16 µM, an IC50 [2] of 10.3 µM and an IC50 [3] of 45.5 µM. The IC50 [4] was 10 µM.
With `CCCNc1nc(Nc2ccc(N3CCN(C)CC3)cc2)ncc1F` the IC50 [1] was 50 µM, the IC50 [2] was 5.1 µM and the IC50 [3] was 14.2 µM. It also gave an IC50 [4] of 35 µM.
`CN1CCN(c2ccc(Nc3ncc(N)c(NC4CCCC4)n3)cc2)CC1` gave an IC50 [1] of 4.2 µM, an IC50 [2] of 27 µM and an IC50 [3] of 9.7 µM. For the same molecule, the IC50 [4] was 18.5 µM.
With `COc1cc(C(=O)NC2CCN(C)CC2)ccc1Nc1ncc(F)c(NC2CCCC2)n1` the IC50 [1] was 2.1 µM, the IC50 [2] was 2.1 µM and the IC50 [3] was 2.2 µM. The IC50 [4] was 4.5 µM, the inhibition [5] was “Dose-dependent effect” and the inhibition [6] was “Dose-dependent effect”. It also gave an IC50 [9] of 0.043 µM, an IC50 [10] of 0.395 µM and a Ratio IC50 [13] of 9.
Molecule `Fc1cnc(Nc2ccc(N3CCOCC3)cc2)nc1NC1CCCC1` has an IC50 [1] of 24 µM, an IC50 [2] of 17.3 µM and an IC50 [3] of 31.4 µM. The IC50 [4] was 36.5 µM.
For `COc1cc(C(=O)NC2CCN(C)CC2)ccc1Nc1ncc(Cl)c(NC2CCCC2)n1`, the IC50 [1] was 4.4 µM, the IC50 [2] was 5.3 µM and the IC50 [3] was 2.7 µM. The IC50 [4] was 9.3 µM.
Molecule `CN1CCC(NC(=O)c2ccc(Nc3ncc(Cl)c(NC4CCCC4)n3)cc2)CC1` has an IC50 [1] of 4.6 µM, an IC50 [2] of 1.8 µM and an IC50 [3] of 1.5 µM. For the same molecule, the IC50 [4] was 2.2 µM.
With `COc1cc(C(=O)NC2CCN(C)CC2)ccc1Nc1ncc(Br)c(NC2CCCC2)n1` the IC50 [1] was 12 µM, the IC50 [2] was 2.5 µM and the IC50 [3] was 3.5 µM. For the same molecule, the IC50 [4] was 4.9 µM.
